In PubChem BioAssay AID686992 (Broad Institute, 2013):
The whole screen tested about 260,000 compounds, of which about 960 (0.37%) were called active. This is one part of a sample in which actives are shown more often than they occur.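 Rule for the calls: active = mean E-selectin-positive cell signal at least 10% of the positive control, reached in at least 60% of replicates, without over 20% cell loss; inconclusive = no rule given, readout overlaps actives, possibly toxicity-flagged; inactive = the rest, including those meeting only one limit.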

Biological target: E-selectin (Homo sapiens) (UniProt P16581)
Sequence (P16581 whole entry, looked up): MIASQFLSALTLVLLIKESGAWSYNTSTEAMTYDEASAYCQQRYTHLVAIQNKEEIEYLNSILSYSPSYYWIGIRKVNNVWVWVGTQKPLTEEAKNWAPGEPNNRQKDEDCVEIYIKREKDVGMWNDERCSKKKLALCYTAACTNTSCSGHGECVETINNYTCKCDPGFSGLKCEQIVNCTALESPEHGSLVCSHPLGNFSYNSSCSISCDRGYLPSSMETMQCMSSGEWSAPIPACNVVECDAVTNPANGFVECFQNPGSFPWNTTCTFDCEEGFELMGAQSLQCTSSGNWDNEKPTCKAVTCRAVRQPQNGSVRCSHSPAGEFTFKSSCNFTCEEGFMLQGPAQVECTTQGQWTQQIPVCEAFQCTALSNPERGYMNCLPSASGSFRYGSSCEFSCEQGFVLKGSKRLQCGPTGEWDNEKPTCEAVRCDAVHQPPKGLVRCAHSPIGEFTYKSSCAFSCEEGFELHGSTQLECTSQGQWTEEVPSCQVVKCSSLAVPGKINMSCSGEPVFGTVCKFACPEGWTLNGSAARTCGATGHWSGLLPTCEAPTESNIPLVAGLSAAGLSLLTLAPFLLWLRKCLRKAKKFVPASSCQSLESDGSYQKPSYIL
Assay: E-selectin induction in HUVECs, primary screen, imaging, HUVEC, immunofluorescence imaging, single point (AID 686992);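 note: signal is the percent of cells scored E-selectin positive by PE staining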
Settings: at 7.58 µM, stronger effect = higher value, normalized: neutral wells 0, TNF-alpha wells 100
Summary of the method: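 material = human umbilical vein endothelial cells (HUVEC), E-selectin induction | quantity = 3,000 cells/well | medium = EGM-2 growth medium on 0.1% gelatin-coated wells | technique = immunofluorescence imaging | read-out basis = % PE-positive cells | control set = TNF-alpha positive control, DMSO neutral control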

Row | Structure (SMILES) | activation
1 | C[C@@H]1CN([C@@H](C)CO)C(=O)Cc2cc(NC(=O)C3CC3)ccc2O[C@@H]1CN(C)S(C)(=O)=O | -0.338% (inactive)
2 | Cc1c(CC(=O)NCC(=O)NCC(=O)O)c(=O)oc2cc3oc4c(c3cc12)CCCC4 | 44.8% (active)
3 | C[C@@H]1CN([C@@H](C)CO)C(=O)c2cc(-c3cccc(F)c3)cnc2O[C@@H]1CN(C)Cc1ccccc1 | -0.282% (inactive)
4 | Cc1ccc(CSc2nc(-c3ccccc3)c(C#N)c(=O)[nH]2)cc1 | 2.35% (inactive)
5 | C[C@H]1CN([C@@H](C)CO)C(=O)c2cccc(NC(=O)c3cnccn3)c2O[C@H]1CN(C)C(=O)Nc1ccccc1 | 0.886% (inactive)
6 | Cc1ccc(C)c(NC(=O)CN(C)C(=O)COc2ccc3ccccc3c2)c1 | -0.121% (inactive)
7 | COc1ccc(C(=O)Nc2ccccc2C(=O)N2CCN(c3ccccc3)CC2)cc1 | 0.169% (inactive)
8 | O=C(c1ccccc1)N1C[C@@H]2[C@H](c3ccccc31)[C@@H](CO)N2Cc1cc(F)ccc1F | 0.162% (inactive)
9 | O=C(CCCn1c(=O)c2sccc2n(CC(=O)NCC2CCCO2)c1=O)NCc1ccco1 (configuration not stated) | 8.64% (inactive)
10 | COc1cccc(C(=O)Nc2ccc3nc4n(c(=O)c3c2)CCCCC4)c1 | 0.059% (inactive)
11 | Cc1ccc(C)c(C(O)c2ncc(-c3cccc4ccccc34)[nH]2)c1 (configuration not stated) | -0.22% (inactive)
12 | Cc1ccc(CC2(C)C(=O)Nc3ccc(OC(F)(F)F)cc32)cc1 (configuration not stated) | -0.201% (inactive)
13 | CCNS(=O)(=O)c1ccc(CCC(=O)N2CCN(c3ccc(OC)cc3)CC2)cc1 | 31.3% (active)
14 | CCCc1ccc(OCCNC(=O)c2ccccc2Br)cc1 | 0.473% (inactive)
15 | O=C(C[C@H]1CC[C@@H]2[C@H](COC[C@H](O)CN2CCC(F)(F)F)O1)NCC1CC1 | -0.0615% (inactive)
16 | COc1ccc(S(=O)(=O)N2C[C@H](O)COC[C@@H]3O[C@H](CC(=O)NCCN4CCCCC4)CC[C@H]32)cc1 | 0.128% (inactive)
17 | C[C@H](CO)N1C[C@H](C)[C@H](CN(C)Cc2ccc(C(=O)O)cc2)Oc2ccc(NC(=O)NC3CCCCC3)cc2C1=O | 1.59% (inactive)
18 | COc1ccc(S(=O)(=O)N(C)CC(=O)NCCCN2CCOCC2)cc1Cl | 0.0915% (inactive)
19 | CC(C)NC(=O)Nc1ccc2c(c1)C(=O)N([C@@H](C)CO)C[C@@H](C)[C@H](CN(C)Cc1ccc(C(=O)O)cc1)O2 | 56.9% (active)
20 | COc1ccc(C2/C=C\CN(CC(C)C)CC(=O)N2Cc2ccc(F)cc2)cc1 (configuration not stated) | -0.215% (inactive)
21 | CN1C(=O)c2cc(NC(=O)C3CCOCC3)ccc2OC[C@@H]2O[C@H](CC(=O)NCc3ccccc3F)CC[C@H]21 | 99.5% (active)
22 | COc1ccc(-c2ccccc2C2Cc3nnccc3CN2C(=O)Nc2ccccc2)cc1 (configuration not stated) | -0.134% (inactive)
23 | Cc1nc(N2CCN(c3ccccn3)CC2)c2c(C)c(C(=O)Nc3ccc(F)cc3)sc2n1 | 86% (active)

Row | Structure (SMILES) | activation
24 | CNC(=O)C1CN(C(=O)c2cccc(S(=O)(=O)N3CCc4ccccc43)c2)c2ccccc2O1 (configuration not stated) | -0.207% (inactive)
25 | COc1ccccc1-c1ccc([C@H]2[C@H](CO)N(C(=O)C3CC3)C23CN(C(C)=O)C3)cc1 | -0.188% (inactive)
26 | C[C@H](CO)N1C[C@H](C)[C@@H](CN(C)Cc2ccc(C(F)(F)F)cc2)OCc2ccccc2-c2c(n(C)c3ccccc23)C1=O | -0.577% (inactive)
27 | COc1ccc(S(=O)(=O)N(C)C[C@H]2Oc3ccc(NC(=O)Nc4c(C)noc4C)cc3CC(=O)N([C@@H](C)CO)C[C@H]2C)cc1 | -4.24% (inactive)
28 | C[C@H]1CN([C@@H](C)CO)C(=O)Cc2cc(NC(=O)Cc3cn(C)c4ccccc34)ccc2O[C@@H]1CN(C)Cc1ccc(C(F)(F)F)cc1 | 12.9% (inactive)
29 | Cc1cccc(NC(=O)CSc2nc3[nH]ncc3c(=O)[nH]2)c1 | -0.483% (inactive)
30 | COc1ccc(S(=O)(=O)NCC(=O)NCc2cc(=O)n(C)c(=O)n2C)cc1F | 79.6% (active)
31 | COc1ccc(NC(=O)CCCOc2ccc(C(C)=O)cc2)cc1S(=O)(=O)N1CCCCC1 | -6.06% (inactive)
32 | C[C@@H]1CN([C@@H](C)CO)C(=O)Cc2cc(NC(=O)Nc3ccc(C(F)(F)F)cc3)ccc2O[C@H]1CN(C)C(=O)Nc1ccc(F)cc1 | -0.224% (inactive)
33 | O=C(c1ccccn1)N1CC2(C1)[C@@H](c1ccccc1)[C@@H](CO)N2C(=O)C1CCCCC1 | 1.98% (inactive)
34 | CCN(CC)c1ccc(NC(=O)CN2CCN(c3ccccn3)CC2)cc1 | 0.001% (inactive)
35 | COC(=O)c1ccc2nc(-c3ccc(Cl)cc3)c(Cc3cccc(F)c3)n2c1 | -0.152% (inactive)
36 | O=C1[C@@H](c2ccccc2)[C@@H](c2ccccc2)N1c1ccccc1 | -0.064% (inactive)
37 | C=CCC[C@H](CCCCC)OC(=O)/C=C/[C@H](O)[C@@H](O)C[C@@H](O)CC=C | -5.32% (inactive)
38 | COc1ccc(CN(C)C[C@H]2Oc3c(NC(=O)c4cnccn4)cccc3C(=O)N([C@H](C)CO)C[C@@H]2C)cc1 | 39% (active)
39 | CCNS(=O)(=O)c1ccc(CCC(=O)N2CCN(c3cc(Cl)ccc3C)CC2)cc1 | -0.168% (inactive)
40 | CC(C)(C)OC(=O)N[C@H](C(=O)OC(C)(C)C)c1ccc(Br)cc1 | 0.0795% (inactive)
41 | CCOC(=O)[C@H]1Nc2ccc(Cl)cc2[C@@H]2[C@H]1C1CC(c3ccccc31)N2C(=O)OCc1ccccc1 (some centres not stated) | -3.61% (inactive)
42 | Cc1cccc(NS(=O)(=O)c2cccc(C(=O)NNC(=O)c3ccccc3O)c2)c1 | -0.07% (inactive)
43 | CCN1C(=O)N[C@@H]2C[C@H](C(=O)N3CCCC3)[C@H](C)[C@H](c3ccccc3)C[C@@H]21 | -0.199% (inactive)
44 | C[C@H](CO)N1C[C@H](C)[C@@H](CN(C)Cc2ccc(C(=O)O)cc2)Oc2ccc(NC(=O)Cn3cnnn3)cc2CC1=O | 2.12% (inactive)
45 | Cc1cc(C)n2c(Nc3c(C)cccc3C)c(CCc3ccccc3)nc2n1 | 0.0345% (inactive)
46 | COC(=O)C[C@@H]1CC[C@@H]2[C@@H](COc3ccc(NC(=O)C4CCOCC4)cc3C(=O)N2C)O1 | 0.061% (inactive)

Row | Structure (SMILES) | activation
47 | C[C@H](CO)N1C[C@H](C)[C@H](CN(C)C(=O)Nc2ccc(F)cc2)Oc2c(NC(=O)c3cnccn3)cccc2C1=O | 0.893% (inactive)
48 | Cc1cc(N2CCN(C(=O)OC(C)(C)C)C[C@H]2C)ccc1N1CCN(Cc2ccccc2)[C@H](C)C1 | 0.115% (inactive)
49 | COc1ccc(C2c3[nH]c4ccccc4c3C[C@H]3C(=O)N(CC(C)C)CC(=O)N23)c(OC)c1 (some centres not stated) | 61.1% (active)
50 | CCOC(=O)[C@]12CCC=C1N(Cc1ccco1)C(=O)[C@H](CC(=O)NCc1cccc(C(F)(F)F)c1)C2 | -0.145% (inactive)
51 | C[C@@H]1CN([C@@H](C)CO)C(=O)Cc2cc(NC(=O)CCC(F)(F)F)ccc2O[C@@H]1CN(C)C(=O)Nc1cccc2ccccc12 | 0.23% (inactive)
52 | Cc1ccccc1-c1csc(C(O)c2cccc(Cl)c2)n1 (configuration not stated) | 0.0645% (inactive)
53 | CCCCNC(=O)c1ccccc1NC(=O)C1=C(C)OCCS1 | 0.108% (inactive)
54 | Cc1ccc(CSc2nc3[nH]ncc3c(=O)[nH]2)cc1 | 92.1% (active)
55 | O=Cc1cn(-c2ccccc2)nc1-c1ccccn1 | 31.7% (active)
56 | C[C@@H](CN1C2=NC[C@@H](Cc3ccccc3)N2C[C@H]1Cc1ccc(O)cc1)NC(=O)CCC1CCCCC1 | -4.54% (inactive)
57 | O=C(CN1CCOCC1)NC[C@@H]1N[C@@H](CO)[C@@H]1c1ccc(-c2ccccc2)cc1 | 0.253% (inactive)
58 | Cc1ccc(Nc2nc(Cl)c(C=O)s2)cc1 | 48.9% (active)
59 | COc1ccc2c3c(n(C)c2c1)[C@@H](CO)N(Cc1ccccc1OC)CC31CN(CC2CCOCC2)C1 | -0.609% (inactive)
60 | C[C@@H]1CN([C@H](C)CO)C(=O)c2cccc(NC(=O)c3cnccn3)c2O[C@@H]1CN(C)Cc1ccncc1 | -11.9% (inactive)
61 | COC(=O)N1Cc2ccnnc2CC1c1ccccc1Br (configuration not stated) | -0.184% (inactive)
62 | Cc1nc(-c2ccc(F)cc2)c(CC(=O)N2CCN(S(=O)(=O)c3ccc(F)cc3)CC2)s1 | -0.541% (inactive)
63 | COc1ccc(NC(=O)C(c2ccncc2)n2c(=O)c(-c3cc4ccccc4[nH]3)nc3ccccc32)cc1 (configuration not stated) | 0.124% (inactive)
64 | COc1cccc2cc(S(=O)(=O)c3ccc(C)cc3)/c(=N/NS(=O)(=O)c3ccc(C)cc3)oc12 | 0.616% (inactive)
65 | Cc1noc(C)c1NC(=O)Nc1ccc2c(c1)CC(=O)N([C@@H](C)CO)C[C@@H](C)[C@@H](CN(C)Cc1ccc(Cl)c(Cl)c1)O2 | 449% (active)
66 | COC(=O)C[C@@H]1CC[C@@H]2[C@H](COc3ccc(NC(=O)c4cccc(F)c4)cc3C(=O)N2C)O1 | 0.16% (inactive)
67 | N#C[C@@H]1[C@@H](c2ccc(-c3ccccc3F)cc2)[C@@H](CO)N1C(=O)c1ccccn1 | 0.692% (inactive)
